Results taken from ChEMBL document CHEMBL3085708, “Identification and profiling of 3,5-dimethyl-isoxazole-4-carboxylic acid [2-methyl-4-((2S,3'S)-2-methyl-[1,3']bipyrrolidinyl-1'-yl)phenyl] amide as histamine H(3) receptor antagonist for the treatment of depression” (Bioorg Med Chem Lett, 2013).
Active and inactive are the calls of the source. No cut-off for these calls is given here.

system: Rattus norvegicus; test: Antidepression-like activity in rat assessed as decrease in immobility time at 60 mg/kg, po by forced swimming test; assay type: functional, organism-based; design: dose 60 mg/kg
How it was run: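 Rat forced-swim test, immobility time as read-out. Test agent given po in MC/0.6% + H2O at 1, 3 and 10 mg/kg; imipramine reference at 60 mg/kg po.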

SMILES | Activity
CN(C)CCCN1c2ccccc2CCc2ccccc21 | Active

system: not listed separately; test: Dissociation constant, pKa of the compound; assay type: physicochemical

pKa | SMILES
10.1 | Cc1cccc(C(=O)Nc2ccc(N3CC[C@H](N4CCC[C@@H]4C)C3)cc2C)n1
10.1 | Cc1cc(N2CC[C@H](N3CCC[C@@H]3C)C2)ccc1NC(=O)c1ccoc1
10.1 | Cc1cc(N2CC[C@H](N3CCC[C@@H]3C)C2)ccc1NC(=O)c1cc(C)n(C)n1
12.1 | Cc1cc(C(=O)Nc2ccc(N3CC[C@H](N4CCC[C@@H]4C)C3)cc2C)n[nH]1
10.1 | Cc1cc(N2CC[C@H](N3CCC[C@@H]3C)C2)ccc1NC(=O)c1cc(F)ccc1C
10.1 | Cc1cc(N2CC[C@H](N3CCC[C@@H]3C)C2)ccc1NC(=O)c1ccco1
9.9 | Cc1nc(N2CC[C@H](N3CCC[C@@H]3C)C2)ccc1NC(=O)c1cccc2ccccc12
10 | Cc1nc(N2CC[C@H](N3CCC[C@@H]3C)C2)ccc1NS(=O)(=O)c1ccc(F)c(F)c1
9.9 | Cc1nc(N2CC[C@H](N3CCC[C@@H]3C)C2)ccc1NC(=O)c1ccccc1
9.9 | Cc1nc(N2CC[C@H](N3CCC[C@@H]3C)C2)ccc1NC(=O)Cc1ccccc1
10.1 | Cc1nc(C(=O)Nc2ccc(N3CC[C@H](N4CCC[C@@H]4C)C3)cc2C)co1
10.1 | Cc1cc(C(=O)Nc2ccc(N3CC[C@H](N4CCC[C@@H]4C)C3)cc2C)on1

target: Histamine receptor H3 (Macaca mulatta, UniProt Q865E1); test: Displacement of [3H]N-alpha-methylhistamine from recombinant rhesus monkey histamine H3 receptor transfected in CHO cells after 1 hr by scintillation counting analysis; assay type: cell-based
Sequence (Q865E1 whole entry): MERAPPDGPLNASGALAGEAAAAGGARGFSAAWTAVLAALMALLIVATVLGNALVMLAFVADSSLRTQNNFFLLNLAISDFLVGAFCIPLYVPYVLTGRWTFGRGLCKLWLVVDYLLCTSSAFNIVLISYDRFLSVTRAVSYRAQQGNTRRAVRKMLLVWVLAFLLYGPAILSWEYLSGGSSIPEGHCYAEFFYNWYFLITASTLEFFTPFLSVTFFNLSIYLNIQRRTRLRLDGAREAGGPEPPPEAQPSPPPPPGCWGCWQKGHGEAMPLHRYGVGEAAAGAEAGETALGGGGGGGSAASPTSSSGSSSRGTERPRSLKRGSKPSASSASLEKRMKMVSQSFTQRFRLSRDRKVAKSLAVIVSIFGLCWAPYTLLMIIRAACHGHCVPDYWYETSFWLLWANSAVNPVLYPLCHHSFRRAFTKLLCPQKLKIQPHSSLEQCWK
How it was run: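 Membranes from CHO cells stably expressing recombinant rhesus monkey H3 receptor; displacement of [3H]N-α-methyl-histamine, reported as Ki.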

Ki [nM] | SMILES
1.4 | Cc1cccc(C(=O)Nc2ccc(N3CC[C@H](N4CCC[C@@H]4C)C3)cc2C)n1
3 | Cc1nc(N2CC[C@H](N3CCC[C@@H]3C)C2)ccc1NC(=O)c1ccccc1
